In one assay the target is T1, Peptide deformylase (Escherichia coli, UniProt Q9JN24).
T1 sequence (Q9JN24 whole entry): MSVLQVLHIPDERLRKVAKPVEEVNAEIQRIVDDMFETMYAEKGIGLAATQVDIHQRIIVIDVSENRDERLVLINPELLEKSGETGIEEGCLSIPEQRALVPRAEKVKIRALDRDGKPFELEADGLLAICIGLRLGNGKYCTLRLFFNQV
Kind of assay: Inhibition of Escherichia coli nickel containing peptide deformylase.

In another assay the test system is Streptococcus pneumoniae. Kind of assay: Antibacterial activity against Streptococcus pneumoniae. It counts as functional. In a few lines:
(§1)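 MIC against respiratory-tract-infection pathogens: Gram-positive S. pneumoniae and Gram-negative H. influenzae and M. catarrhalis. Where more than one strain was tested, the MIC is given as a range across strains. The minimum number of strains was 3 for H. influenzae and 1 for M. catarrhalis.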

Another assay concerns Haemophilus influenzae. Kind of assay: Antibacterial activity against Haemophilus influenzae. It counts as functional. In a few lines:
as §1

The test system of the next assay is Moraxella catarrhalis. Kind of assay: Antibacterial activity against Moraxella catarrhalis. It counts as functional. In a few lines:
as §1

For assay [1], the target named is T2, Peptide deformylase (Escherichia coli) (UniProt Q9JN24).
T2 sequence (whole entry): T1 sequence (Q9JN24 whole entry)
Kind of assay: Inhibition of Escherichia coli nickel containing peptide deformylase at 1 uM.

pIC50: −log10 of the molar value. ≈ marks a conversion by molar mass, not a printed value. Bounds are passed on as bounds.

The results in this text go back to ChEMBL document CHEMBL1795242, “Peptidomimetic inhibitors of bacterial peptide deformylase” (Bioorg Med Chem Lett, 2011).

In the case of `O=CN(O)C[C@@H](CC1CCCC1)C(=O)N1CCCCN1C(=O)c1ccccc1`, the pIC50 (as a rule, the negative decadic logarithm of the IC50, by convention in mol/L) at Peptide deformylase was 6.30. Moreover, the MIC in the assay with Streptococcus pneumoniae came to 0.5 µg/mL (≈ 1.29 µM); in the assay on Haemophilus influenzae, 1 µg/mL (≈ 2.58 µM).
`O=CN(O)C[C@@H](CC1CCCC1)C(=O)N1CCCCN1C(=O)c1ccoc1` had a pIC50 on Peptide deformylase of 8.22. The values for the MIC in the assay with Streptococcus pneumoniae, with Haemophilus influenzae and in the assay with Moraxella catarrhalis were 0.5 µg/mL (≈ 1.32 µM), 0.125 µg/mL (≈ 0.331 µM) and less than 0.03 µg/mL, respectively.
On Peptide deformylase, `O=CN(O)C[C@@H](CC1CCCC1)C(=O)N1CCCN1C(=O)c1cccnc1` had a pIC50 of 6.52. The MIC against Haemophilus influenzae turned out to be 2 µg/mL (≈ 5.34 µM).
`COc1ccccc1NC(=O)N1CCCCN1C(=O)[C@H](CC1CCCC1)CN(O)C=O` had a negative logarithm of the IC50 (pIC50) at Peptide deformylase of 8.00. Also, the MIC was found to be 4 µg/mL (≈ 9.25 µM) with Streptococcus pneumoniae and 0.5 µg/mL (≈ 1.16 µM) against Haemophilus influenzae.
For the compound `O=CN(O)C[C@@H](CC1CCCC1)C(=O)N1CCCN1C(=O)Cc1ccccc1`, the pIC50 on Peptide deformylase is 7.52. For the same compound, the MIC against Streptococcus pneumoniae came to 4 µg/mL (≈ 10.3 µM); against Haemophilus influenzae it was 2 µg/mL (≈ 5.16 µM).
For the compound `O=CN(O)C[C@@H](CC1CCCC1)C(=O)N1CCCCN1C(=O)c1ccco1`, on Peptide deformylase, the pIC50 was 8.30. For the same compound, the results for the MIC in the assay on Streptococcus pneumoniae, in the assay on Haemophilus influenzae and in the assay on Moraxella catarrhalis were 0.5 µg/mL (≈ 1.32 µM), less than 0.125 µg/mL and less than 0.125 µg/mL, respectively.
Regarding `CC(C)(C)OC(=O)N1CCCN1C(=O)[C@H](CC1CCCC1)CN(O)C=O`, on Peptide deformylase, the negative logarithm of the IC50 (pIC50) was 7.52. Besides, the values for the MIC against Streptococcus pneumoniae, against Haemophilus influenzae and against Moraxella catarrhalis were 8 µg/mL (≈ 21.7 µM), 0.5 µg/mL (≈ 1.35 µM) and less than 0.125 µg/mL, respectively.
In turn, `O=CN(O)C[C@@H](CC1CCCC1)C(=O)N1CCCN1C(=O)c1ccccc1` gave a negative-log IC50 (pIC50) on Peptide deformylase of 7.15. The MIC against Haemophilus influenzae worked out at 2 µg/mL (≈ 5.36 µM).
For the compound `O=CN(O)C[C@@H](CC1CCCC1)C(=O)N1CCCCN1C(=O)Nc1ccccc1`, the negative-log IC50 (pIC50) on Peptide deformylase was 7.70. In addition, the MIC against Streptococcus pneumoniae was 2 µg/mL (≈ 4.97 µM); in the assay on Haemophilus influenzae it was less than 0.125 µg/mL.
With `O=CN(O)C[C@@H](CC1CCCC1)C(=O)N1CCCCN1C(=O)Cc1ccccc1`, the pIC50 at Peptide deformylase was 7.22. For the same compound, the figures for the MIC against Streptococcus pneumoniae and against Haemophilus influenzae were 0.5 µg/mL (≈ 1.25 µM) and 0.25 µg/mL (≈ 0.623 µM), respectively.
As to `COc1ccc(C(=O)N2CCCCN2C(=O)[C@H](CC2CCCC2)CN(O)C=O)cc1`, the negative-log IC50 (pIC50) on Peptide deformylase is 7.00. The MIC in the assay with Streptococcus pneumoniae came out at 0.5 µg/mL (≈ 1.2 µM); in the assay with Haemophilus influenzae it was 1 µg/mL (≈ 2.4 µM).
As to `O=CN(O)C[C@@H](CC1CCCC1)C(=O)N1CCCCN1C(=O)Nc1ccc(C(F)(F)F)cc1`, the pIC50 on Peptide deformylase is 8.05. The compound also returned an MIC in the assay with Haemophilus influenzae of 0.25 µg/mL (≈ 0.531 µM).
At Peptide deformylase, `O=CN(O)C[C@@H](CC1CCCC1)C(=O)N1CCCCN1C(=O)C1CCCCC1` showed a pIC50 of 6.70. In addition, the MIC against Streptococcus pneumoniae came to 0.5 µg/mL (≈ 1.27 µM); with Haemophilus influenzae it was 4 µg/mL (≈ 10.2 µM).
The matching figures for `O=CN(O)C[C@@H](CC1CCCC1)C(=O)N1CCCN1C(=O)c1ccncc1`: 7.22, 16 µg/mL (≈ 42.7 µM) and 2 µg/mL (≈ 5.34 µM).
Consider `COCC(=O)N1CCCN1C(=O)[C@H](CC1CCCC1)CN(O)C=O`, for which the negative-log IC50 (pIC50) against Peptide deformylase was 7.22. In addition, the MIC against Haemophilus influenzae was determined as 1 µg/mL (≈ 2.93 µM).
On the same counts, the results for `O=CN(O)C[C@@H](CC1CCCC1)C(=O)N1CCCN1C(=O)C1CCCCC1` are 7.40 and 4 µg/mL (≈ 10.5 µM).
Turning to `O=C(C[C@@H](CC1CCCC1)C(=O)N1CCCCN1C(=O)Nc1ccccc1)NO`, the pIC50 on Peptide deformylase is 7.70. Besides, the MIC with Streptococcus pneumoniae came to 4 µg/mL (≈ 9.94 µM); against Haemophilus influenzae it was 1 µg/mL (≈ 2.48 µM).
At Peptide deformylase, `CC(C)(C)OC(=O)N1CCCCN1C(=O)[C@H](CC1CCCC1)CN(O)C=O` showed a negative-log IC50 (pIC50) of 8.05. Also, the MIC came out at 4 µg/mL (≈ 10.4 µM) against Streptococcus pneumoniae and 1 µg/mL (≈ 2.61 µM) against Haemophilus influenzae.
In the case of `O=C(C[C@@H](CC1CCCC1)C(=O)N1CCCCN1C(=O)c1ccco1)NO`, the pIC50 against Peptide deformylase was 8.10. Also, the MIC turned out to be 2 µg/mL (≈ 5.3 µM) against Streptococcus pneumoniae, 0.06 µg/mL (≈ 0.159 µM) with Haemophilus influenzae and 0.06 µg/mL (≈ 0.159 µM) against Moraxella catarrhalis.
For the compound `O=CN(O)C[C@@H](CC1CCCC1)C(=O)N1CCCN1C(=O)Nc1ccc(C(F)(F)F)cc1`, the negative logarithm of the IC50 (pIC50) against Peptide deformylase is 7.52. Also, the figures for the MIC in the assay on Streptococcus pneumoniae, in the assay on Haemophilus influenzae and against Moraxella catarrhalis were 2 µg/mL (≈ 4.38 µM), 2 µg/mL (≈ 4.38 µM) and 0.06 µg/mL (≈ 0.131 µM), respectively.
Compound `COc1ccc(C(=O)N2CCCN2C(=O)[C@H](CC2CCCC2)CN(O)C=O)cc1` showed a pIC50 on Peptide deformylase of 7.30. Moreover, the MIC with Streptococcus pneumoniae stood at 4 µg/mL (≈ 9.91 µM); with Haemophilus influenzae it was 16 µg/mL (≈ 39.7 µM).
On Peptide deformylase, `COc1ccccc1NC(=O)N1CCCN1C(=O)[C@H](CC1CCCC1)CN(O)C=O` had a pIC50 of 8.15. Moreover, the MIC was 8 µg/mL (≈ 19.1 µM) in the assay on Streptococcus pneumoniae, 1 µg/mL (≈ 2.39 µM) against Haemophilus influenzae and 0.25 µg/mL (≈ 0.597 µM) in the assay with Moraxella catarrhalis.
On Peptide deformylase, `O=CN(O)C[C@@H](CC1CCCC1)C(=O)N1CCCN1C(=O)Nc1ccc(F)cc1` gave a pIC50 of 8.00. Moreover, the MIC against Streptococcus pneumoniae was 8 µg/mL (≈ 19.7 µM); in the assay with Haemophilus influenzae, less than 0.125 µg/mL.
`O=CN(O)C[C@@H](CC1CCCC1)C(=O)N1CCCCN1C(=O)Nc1ccc(F)cc1` gave a negative-log IC50 (pIC50) on Peptide deformylase of 8.00. The MIC is 4 µg/mL (≈ 9.51 µM) against Streptococcus pneumoniae and less than 0.125 µg/mL with Haemophilus influenzae.
With `O=CN(O)C[C@@H](CC1CCCC1)C(=O)N1CCCN1C(=O)c1ccc(F)cc1`, the pIC50 on Peptide deformylase is 7.70. Also, the MIC in the assay on Haemophilus influenzae came out at 4 µg/mL (≈ 10.2 µM).
In turn, `COCC(=O)N1CCCCN1C(=O)[C@H](CC1CCCC1)CN(O)C=O` had a pIC50 at Peptide deformylase of 6.70. For the same compound, the MIC in the assay with Streptococcus pneumoniae was determined as 1 µg/mL (≈ 2.81 µM); in the assay on Haemophilus influenzae, 0.25 µg/mL (≈ 0.703 µM).
For the compound `O=CN(O)C[C@@H](CC1CCCC1)C(=O)N1CCCN1C(=O)c1ccoc1`, the negative logarithm of the IC50 (pIC50) on Peptide deformylase was 8.00. Further, in the assay on Haemophilus influenzae, the MIC is 1 µg/mL (≈ 2.75 µM).
Compound `O=CN(O)C[C@@H](CC1CCCC1)C(=O)N1CCCN1C(=O)Nc1ccccc1` gave a negative-log IC50 (pIC50) against Peptide deformylase of 8.00. Also, the values for the MIC in the assay on Streptococcus pneumoniae and in the assay with Haemophilus influenzae were 4 µg/mL (≈ 10.3 µM) and less than 0.125 µg/mL, respectively.
`O=CN(O)C[C@@H](CC1CCCC1)C(=O)N1CCCN1C(=O)c1ccco1` had a pIC50 against Peptide deformylase of 7.52. For the same compound, the MIC against Streptococcus pneumoniae was 4 µg/mL (≈ 11 µM); in the assay with Haemophilus influenzae it was less than 0.125 µg/mL; against Moraxella catarrhalis it was less than 0.125 µg/mL.
`COc1cccc(NC(=O)N2CCCCN2C(=O)[C@H](CC2CCCC2)CN(O)C=O)c1` had a pIC50 against Peptide deformylase of 7.70. Moreover, the results for the MIC against Streptococcus pneumoniae and in the assay on Haemophilus influenzae were 2 µg/mL (≈ 4.62 µM) and less than 0.125 µg/mL, respectively.
`O=CN(O)C[C@@H](CC1CCCC1)C(=O)N1CCCCN1C(=O)c1ccncc1` showed a negative logarithm of the IC50 (pIC50) against Peptide deformylase of 6.52. The MIC with Streptococcus pneumoniae and against Haemophilus influenzae was 2 µg/mL (≈ 5.15 µM) each time.
As to `O=CN(O)C[C@@H](CC1CCCC1)C(=O)N1CCCCN1C(=O)c1cccnc1`, the inhibition – broadly, how much of the control response was suppressed – in assay [1] is 40%.
Consider `O=CN(O)C[C@@H](CC1CCCC1)C(=O)N1CCCCN1C(=O)c1ccc(F)cc1`, for which the negative logarithm of the IC50 (pIC50) against Peptide deformylase is 7.22. Moreover, the MIC in the assay on Streptococcus pneumoniae and in the assay with Haemophilus influenzae was 0.5 µg/mL (≈ 1.23 µM) in each case.
As to `COc1cccc(NC(=O)N2CCCN2C(=O)[C@H](CC2CCCC2)CN(O)C=O)c1`, the pIC50 against Peptide deformylase is 8.00. Further, the MIC in the assay with Streptococcus pneumoniae is 4 µg/mL (≈ 9.56 µM); against Haemophilus influenzae, less than 0.125 µg/mL.
